In ChEMBL document CHEMBL4765319, “Identification of a new series of flavopiridol-like structures as kinase inhibitors with high cytotoxic potency” (Eur J Med Chem, 2020):

Experiments:
K562 [1] = assay: Cell cycle arrest in human K562 cells assessed as accumulation at S phase at 50 nM after 24 hrs by propidium iodide staining-based flow cytometric analysis (reference value: […]); assay type: functional
MIA PaCa-2 [2] = assay: Antiproliferative activity against human MIA PaCa-2 cells assessed as reduction in cell viability incubated for 72 hrs by CellTiter-Blue fluorescence assay; settings: MIA PaCa-2, 72 h
[3] = biological target: T1, CDK2/Cyclin A2 (Homo sapiens) (UniProt P24941+P20248); assay: Inhibition of human CDK2/cyclin A assessed as residual activity at 10 uM in presence of ATP by ADP-glo luminescent assay relative to control; assay type: protein-complex assay
Procedure, shortened: (§1)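 Human kinases assayed by ADP-Glo luminescence with 10 μM ATP, compound at 10 or 1 μM. Activity is expressed as % of maximal activity relative to a DMSO control, mean n = 2.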

Leishmania major = assay: Inhibition of Leishmania major CK1 assessed as residual activity at 1 uM in presence of ATP by ADP-glo luminescent assay relative to control
PC-3 = assay: Antiproliferative activity against human PC-3 cells assessed as reduction in cell viability incubated for 72 hrs by CellTiter-Blue fluorescence assay; settings: PC-3, 72 h
K562 [4] = assay: Cell cycle arrest in human K562 cells assessed as accumulation at S phase at 25 nM after 24 hrs by propidium iodide staining-based flow cytometric analysis (reference value: […]); assay type: functional
HCT-116 [5] = assay: Cell cycle arrest in human HCT-116 cells assessed as accumulation at G2/M phase at 200 nM after 24 hrs by propidium iodide staining-based flow cytometric analysis (reference value: 31.5 %); assay type: functional
HCT-116 [6] = assay: Cell cycle arrest in human HCT-116 cells assessed as accumulation at S phase at 500 nM after 24 hrs by propidium iodide staining-based flow cytometric analysis (reference value: 47.6 %); assay type: functional
K562 [7] = assay: Cell cycle arrest in human K562 cells assessed as increase in accumulation at G0/G1 phase after 24 hrs by propidium iodide staining-based flow cytometric analysis; assay type: functional; settings: dose 25-100 nM
Sus scrofa [8] = species: Sus scrofa; assay: Inhibition of porcine CK1delta/epsilon assessed as residual activity at 1 uM in presence of ATP by ADP-glo luminescent assay relative to control
MIA PaCa-2 [9] = assay: Potency index, ratio of flavopiridol IC50 to test compound IC50 for human MIA PaCa-2 cells assessed as reduction in cell viability incubated for 72 hrs by CellTiter-Blue resazurin fluorescence assay
[10] = biological target: Glycogen synthase kinase-3 alpha (Homo sapiens, UniProt P49840); assay: Inhibition of human GSK3alpha by ADP-Glo assay
Sequence of Glycogen synthase kinase-3 alpha (P49840 whole entry): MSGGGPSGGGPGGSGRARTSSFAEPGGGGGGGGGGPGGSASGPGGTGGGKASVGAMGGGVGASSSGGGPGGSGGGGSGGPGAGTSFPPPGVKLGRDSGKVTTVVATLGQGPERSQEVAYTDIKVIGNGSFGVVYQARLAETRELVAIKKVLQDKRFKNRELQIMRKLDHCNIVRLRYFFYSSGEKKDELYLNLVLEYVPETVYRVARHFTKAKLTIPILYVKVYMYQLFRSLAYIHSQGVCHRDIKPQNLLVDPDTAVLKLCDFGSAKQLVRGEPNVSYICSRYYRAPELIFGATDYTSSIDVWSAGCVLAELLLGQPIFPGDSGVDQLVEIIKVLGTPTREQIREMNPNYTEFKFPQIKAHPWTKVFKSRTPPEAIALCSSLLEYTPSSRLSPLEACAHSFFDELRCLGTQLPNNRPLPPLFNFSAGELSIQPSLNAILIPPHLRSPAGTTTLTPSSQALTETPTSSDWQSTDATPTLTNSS

HCT-116 [11] = assay: Antiproliferative activity against human HCT-116 cells assessed as reduction in cell viability incubated for 72 hrs by CellTiter-Blue fluorescence assay; settings: HCT-116, 72 h
SK-OV-3 = assay: Antiproliferative activity against human SKOV3 cells assessed as reduction in cell viability incubated for 72 hrs by CellTiter-Blue fluorescence assay; settings: SK-OV-3, 72 h
HCT-116 [12] = assay: Cell cycle arrest in human HCT-116 cells assessed as accumulation at G0/G1 phase at 200 nM after 24 hrs by propidium iodide staining-based flow cytometric analysis (reference value: 20.9 %); assay type: functional
K562 [13] = assay: Cell cycle arrest in human K562 cells assessed as accumulation at S phase at 100 nM after 24 hrs by propidium iodide staining-based flow cytometric analysis (reference value: […]); assay type: functional
K562 [14] = assay: Cell cycle arrest in human K562 cells assessed as accumulation at G0/G1 phase at 50 nM after 24 hrs by propidium iodide staining-based flow cytometric analysis (reference value: 21.4 %); assay type: functional
HCT-116 [15] = assay: Cell cycle arrest in human HCT-116 cells assessed as accumulation at S phase at 100 nM after 24 hrs by propidium iodide staining-based flow cytometric analysis (reference value: 47.6 %); assay type: functional
[16] = biological target: T2, Cyclin-dependent kinase 5/CDK5 activator 1 (Homo sapiens) (UniProt Q00535+Q15078); assay: Inhibition of human CDK5/p25 assessed as residual activity at 1 uM in presence of ATP by ADP-glo luminescent assay relative to control; assay type: protein-complex assay; procedure, shortened: as §1
T2 sequence (Q00535 whole entry): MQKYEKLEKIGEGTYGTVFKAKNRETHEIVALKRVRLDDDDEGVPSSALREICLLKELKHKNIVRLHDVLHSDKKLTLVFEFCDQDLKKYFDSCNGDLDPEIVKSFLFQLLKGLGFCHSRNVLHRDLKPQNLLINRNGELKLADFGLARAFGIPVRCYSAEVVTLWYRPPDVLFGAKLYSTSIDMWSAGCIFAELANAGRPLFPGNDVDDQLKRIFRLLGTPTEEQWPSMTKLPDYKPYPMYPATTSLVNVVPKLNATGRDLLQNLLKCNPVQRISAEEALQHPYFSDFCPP
T2 sequence (Q15078 99-307 partner limits assumed): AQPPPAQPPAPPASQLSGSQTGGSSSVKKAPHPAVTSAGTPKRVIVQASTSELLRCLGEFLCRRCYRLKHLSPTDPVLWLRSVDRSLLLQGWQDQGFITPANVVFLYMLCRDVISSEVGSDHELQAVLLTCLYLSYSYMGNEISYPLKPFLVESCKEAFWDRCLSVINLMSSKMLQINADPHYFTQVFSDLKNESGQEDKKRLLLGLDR

[17] = biological target: T2, Cyclin-dependent kinase 5/CDK5 activator 1 (Homo sapiens); assay: Inhibition of human CDK5/p25 assessed as residual activity at 10 uM in presence of ATP by ADP-glo luminescent assay relative to control; assay type: protein-complex assay; procedure, shortened: as §1
HCT-116 [18] = assay: Cell cycle arrest in human HCT-116 cells assessed as increase in accumulation at G2/M phase after 24 hrs by propidium iodide staining-based flow cytometric analysis; assay type: functional; settings: dose 100-500 nM
[19] = biological target: T1, CDK2/Cyclin A2 (Homo sapiens); assay: Inhibition of human CDK2/cyclin A assessed as residual activity at 1 uM in presence of ATP by ADP-glo luminescent assay relative to control; assay type: protein-complex assay; procedure, shortened: as §1
Sus scrofa [20] = species: Sus scrofa; assay: Inhibition of porcine CK1delta/epsilon assessed as residual activity at 10 uM in presence of ATP by ADP-glo luminescent assay relative to control
K562 [21] = assay: Cell cycle arrest in human K562 cells assessed as accumulation at G2/M phase at 100 nM after 24 hrs by propidium iodide staining-based flow cytometric analysis (reference value: 12.9 %); assay type: functional
HCT-116 [22] = assay: Cell cycle arrest in human HCT-116 cells assessed as accumulation at G2/M phase at 500 nM after 24 hrs by propidium iodide staining-based flow cytometric analysis (reference value: 31.5 %); assay type: functional

IC50 (MIA PaCa-2 [2]): 52.9 nM
Activity [3]: 30%
Activity (Leishmania major): 62%
IC50 (PC-3): 85 nM
Activity (Sus scrofa [8]): 90%
IC50 [10]: 70 nM
IC50 (HCT-116 [11]): 81 nM
IC50 (SK-OV-3): 94 nM
Activity [16]: 68%
Activity [17]: 24%
Activity [19]: 87%
Activity (Sus scrofa [20]): 62%
SMILES: CN1CC=C(c2c(O)cc(O)c3c(=O)cc(-c4ccc(Sc5nc6ccccc6n5C)cc4Cl)oc23)CC1
Activity (K562 [1]): 49.4%
Activity (K562 [4]): 68.6%
Activity (HCT-116 [5]): 30.9%
Activity (HCT-116 [6]): 25.1%
Activity (K562 [7]): Dose-dependent effect
Ratio IC50 (MIA PaCa-2 [9]): <=6
Activity (HCT-116 [12]): 26%
Activity (K562 [13]): 21%
Activity (K562 [14]): 27.8%
Activity (HCT-116 [15]): 48.7%
Activity (HCT-116 [18]): Dose-dependent effect
Activity (K562 [21]): 28.7%
Activity (HCT-116 [22]): 40%
